Reference: ChEMBL document CHEMBL1145138, “Design and synthesis of 4-azaindoles as inhibitors of p38 MAP kinase” (J Med Chem, 2003)
pIC50: −log10 of the molar value. Blank lines part the entries; values can stand above or below the compound they belong to.

Key:
[1] = target: T1, Mitogen-activated protein kinase 14 (Homo sapiens, UniProt Q16539); assay: In vitro inhibitory concentration against Mitogen-activated protein kinase p38 alpha
[2] = target: Mitogen-activated protein kinase 14 (Rattus norvegicus) (UniProt P70618); assay: In vivo percent inhibition of LPS stimulated TNF alpha synthesis in rat at a concentration of 30 mg/kg; type: functional, organism-based; set-up: dose 30 mg/kg
Chain of Mitogen-activated protein kinase 14 (Rattus norvegicus) (P70618 whole entry): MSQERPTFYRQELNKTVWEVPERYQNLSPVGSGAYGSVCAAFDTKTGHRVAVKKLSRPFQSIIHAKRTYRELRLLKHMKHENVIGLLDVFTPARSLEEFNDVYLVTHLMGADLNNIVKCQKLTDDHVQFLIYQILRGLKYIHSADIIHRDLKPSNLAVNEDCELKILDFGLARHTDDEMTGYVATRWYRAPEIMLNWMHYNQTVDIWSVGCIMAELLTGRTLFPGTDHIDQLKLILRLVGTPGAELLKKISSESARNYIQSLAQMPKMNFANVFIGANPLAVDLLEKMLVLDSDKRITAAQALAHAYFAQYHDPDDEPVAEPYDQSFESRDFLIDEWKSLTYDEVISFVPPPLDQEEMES
Method in brief: (§1)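 Female Wistar/Han rats, 8 per group, were dosed orally at −30 min with compound in CMC vehicle (0.9% NaCl, 0.5% Na-CMC, 0.4% polysorbate 80, 0.9% benzyl alcohol) or with vehicle alone. LPS 50 μg/kg was given ip at 0 h. At 1.5 h, blood was taken by cardiocentesis after CO₂ euthanasia, and serum TNFα was measured by ELISA against vehicle controls.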

MAP kinase p38 [3] = target: T2, MAP kinase p38 (Homo sapiens, UniProt O15264+Q15759+Q16539+P53778); assay: Inhibition of LPS-induced p38-related IL1-beta production in human white blood cells; type: functional, cell-based
Method in brief: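 Heparinized whole blood from donors medication-free for at least 14 days. Compounds came from a 6 mM DMSO stock, six 3-fold serial dilutions in DMSO, then diluted 1/20 in RPMI and run in triplicate. Blood was preincubated with compound 30 min at 37 °C, then stimulated with E. coli 0127:B8 LPS at 0.5 μg/mL final overnight at 37 °C, 5% CO₂. Plasma IL-1β was measured by ELISA.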

[4] = T 1/2 at a dose of 10 mg/Kg administered intravenously in female hanover-wistar rat; type: ADME, organism-based; settings: in vivo, iv
Method in brief: (§2)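 Female Wistar/Han rats weighing 180–220 g, 3 per dose regime, received a single 10 mg/kg IV bolus in 50% cyclodextran/water. Blood was drawn under CO₂:O₂ (60:40) via orbital sinus or cardiac puncture at 1, 3, 6, 8 and 24 h. Plasma was protein-precipitated with acetonitrile, diluted in 50 mM formate buffer and quantified by LC/MS.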

[5] = AUC at a dose of 10 mg/Kg administered perorally in female hanover-wistar rat; type: ADME, organism-based; settings: plasma, po
Method in brief: (§3)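 Female Wistar/Han rats (180–220 g, n=3 per regime) received a single 10 mg/kg oral suspension in 0.9% NaCl, 0.5% Na-CMC, 0.4% polysorbate 80 and 0.9% benzyl alcohol. Blood was taken at 1, 3, 6, 8 and 24 h by orbital sinus or cardiac puncture. Plasma drug was measured by LC/MS after acetonitrile precipitation; the comparison arm was a 10 mg/kg IV bolus.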

[6] = target: Cyclin-dependent kinase 4 (Homo sapiens, UniProt P11802); assay: Inhibition of Cyclin-dependent kinase 4
Chain of Cyclin-dependent kinase 4 (P11802 whole entry): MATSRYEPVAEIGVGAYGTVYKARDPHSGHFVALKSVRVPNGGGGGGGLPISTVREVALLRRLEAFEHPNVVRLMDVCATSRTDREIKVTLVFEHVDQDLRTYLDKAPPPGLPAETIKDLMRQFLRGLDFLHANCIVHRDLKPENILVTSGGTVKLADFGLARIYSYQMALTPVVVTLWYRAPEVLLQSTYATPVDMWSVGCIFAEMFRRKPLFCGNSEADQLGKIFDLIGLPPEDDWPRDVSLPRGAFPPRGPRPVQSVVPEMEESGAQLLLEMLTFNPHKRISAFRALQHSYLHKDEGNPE

[7] = Bioavailability at a dose of 10 mg/Kg administered perorally in female hanover-wistar rat; type: ADME, organism-based; settings: in vivo, po; method in brief: as §3
[8] = target: Vascular endothelial growth factor receptor 2 (Homo sapiens, UniProt P35968); assay: Inhibition of Vascular endothelial growth factor receptor 2
Chain of Vascular endothelial growth factor receptor 2 (P35968 whole entry): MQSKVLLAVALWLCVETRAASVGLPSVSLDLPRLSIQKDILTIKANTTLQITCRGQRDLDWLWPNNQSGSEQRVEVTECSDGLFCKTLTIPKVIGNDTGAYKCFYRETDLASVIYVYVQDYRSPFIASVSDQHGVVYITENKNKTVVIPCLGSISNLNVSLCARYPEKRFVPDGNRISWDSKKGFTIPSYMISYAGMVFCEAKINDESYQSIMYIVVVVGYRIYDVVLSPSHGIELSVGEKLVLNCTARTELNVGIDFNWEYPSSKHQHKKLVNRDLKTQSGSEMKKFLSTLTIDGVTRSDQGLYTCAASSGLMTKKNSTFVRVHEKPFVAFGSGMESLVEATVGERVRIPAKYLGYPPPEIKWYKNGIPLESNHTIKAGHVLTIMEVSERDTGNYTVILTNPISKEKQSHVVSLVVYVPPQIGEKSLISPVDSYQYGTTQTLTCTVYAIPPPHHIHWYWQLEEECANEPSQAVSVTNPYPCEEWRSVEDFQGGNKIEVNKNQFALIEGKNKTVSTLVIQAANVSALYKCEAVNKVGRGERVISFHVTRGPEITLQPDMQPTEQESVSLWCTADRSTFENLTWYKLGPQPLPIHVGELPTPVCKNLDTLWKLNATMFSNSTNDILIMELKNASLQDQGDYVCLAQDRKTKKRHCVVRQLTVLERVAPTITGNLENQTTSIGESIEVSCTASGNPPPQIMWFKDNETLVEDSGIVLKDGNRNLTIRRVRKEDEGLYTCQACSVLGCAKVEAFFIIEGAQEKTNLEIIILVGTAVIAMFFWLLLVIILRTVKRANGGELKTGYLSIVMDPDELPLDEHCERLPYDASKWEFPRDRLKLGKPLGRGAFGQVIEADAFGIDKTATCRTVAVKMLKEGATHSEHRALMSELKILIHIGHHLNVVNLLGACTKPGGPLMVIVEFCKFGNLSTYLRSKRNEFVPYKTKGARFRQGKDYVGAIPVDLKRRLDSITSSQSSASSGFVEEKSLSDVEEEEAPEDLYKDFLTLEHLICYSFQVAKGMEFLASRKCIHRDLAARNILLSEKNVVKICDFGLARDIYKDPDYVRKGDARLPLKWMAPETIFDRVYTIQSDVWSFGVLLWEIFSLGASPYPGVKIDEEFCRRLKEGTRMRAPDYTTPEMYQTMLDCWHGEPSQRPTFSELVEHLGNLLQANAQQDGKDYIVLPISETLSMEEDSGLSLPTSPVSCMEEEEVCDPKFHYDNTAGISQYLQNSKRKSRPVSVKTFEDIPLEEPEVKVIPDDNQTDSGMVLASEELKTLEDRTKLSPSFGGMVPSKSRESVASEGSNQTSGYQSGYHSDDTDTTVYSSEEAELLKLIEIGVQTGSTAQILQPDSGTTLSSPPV

[9] = T max at a dose of 10 mg/Kg administered perorally in female hanover-wistar rat; type: ADME, organism-based; settings: in vivo, po; method in brief: as §3
[10] = target: Mitogen-activated protein kinase; ERK1/ERK2 (Homo sapiens, UniProt P27361+P28482); assay: Inhibition of Mitogen-activated protein kinase ERK; type: protein assay
[11] = target: MAP kinase-activated protein kinase 2 (Homo sapiens, UniProt P49137); assay: Inhibition of MAP kinase-activated protein kinase 2
Chain of MAP kinase-activated protein kinase 2 (P49137 whole entry): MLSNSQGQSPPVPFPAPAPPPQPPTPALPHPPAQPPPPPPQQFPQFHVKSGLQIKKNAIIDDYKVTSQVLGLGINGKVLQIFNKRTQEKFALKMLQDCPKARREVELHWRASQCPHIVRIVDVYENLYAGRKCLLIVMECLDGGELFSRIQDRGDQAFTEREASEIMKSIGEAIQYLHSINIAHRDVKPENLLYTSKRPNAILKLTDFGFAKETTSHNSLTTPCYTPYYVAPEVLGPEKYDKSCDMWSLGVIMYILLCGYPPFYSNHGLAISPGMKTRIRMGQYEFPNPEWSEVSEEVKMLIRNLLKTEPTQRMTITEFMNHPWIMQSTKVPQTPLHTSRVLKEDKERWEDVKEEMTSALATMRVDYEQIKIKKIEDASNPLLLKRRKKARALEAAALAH

[12] = target: T3, Inhibitor of nuclear factor kappa-B kinase subunit beta (Homo sapiens, UniProt O14920); assay: Inhibition of I-kappa-B-kinase beta
T3 sequence (O14920 whole entry): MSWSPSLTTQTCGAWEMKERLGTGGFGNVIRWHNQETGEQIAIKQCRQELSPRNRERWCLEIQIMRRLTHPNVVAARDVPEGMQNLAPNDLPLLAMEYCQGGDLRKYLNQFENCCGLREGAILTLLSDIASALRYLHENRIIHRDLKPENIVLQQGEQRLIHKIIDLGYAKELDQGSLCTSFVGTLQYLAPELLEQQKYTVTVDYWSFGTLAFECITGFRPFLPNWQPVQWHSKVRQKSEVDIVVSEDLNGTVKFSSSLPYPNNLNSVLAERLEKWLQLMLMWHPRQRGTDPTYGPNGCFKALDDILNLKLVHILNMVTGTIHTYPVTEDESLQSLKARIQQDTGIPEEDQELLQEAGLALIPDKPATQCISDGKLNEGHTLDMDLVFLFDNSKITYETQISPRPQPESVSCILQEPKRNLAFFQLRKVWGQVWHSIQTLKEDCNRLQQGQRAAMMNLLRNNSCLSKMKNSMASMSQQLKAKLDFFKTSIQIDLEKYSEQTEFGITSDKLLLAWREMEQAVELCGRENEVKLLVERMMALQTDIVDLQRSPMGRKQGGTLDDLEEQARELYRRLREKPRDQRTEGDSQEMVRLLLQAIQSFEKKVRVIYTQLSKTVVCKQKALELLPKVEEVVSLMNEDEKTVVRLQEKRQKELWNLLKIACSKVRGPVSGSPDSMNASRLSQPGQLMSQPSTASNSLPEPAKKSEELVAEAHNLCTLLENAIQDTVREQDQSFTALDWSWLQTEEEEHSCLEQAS

[13] = CL at a dose of 10 mg/Kg administered intravenously in female hanover-wistar rat; type: ADME, organism-based; settings: in vivo, iv; method in brief: as §2
[14] = AUC at a dose of 10 mg/Kg administered intravenously in female hanover-wistar rat; type: ADME, organism-based; settings: plasma, iv; method in brief: as §2
[15] = target: Cyclin-dependent kinase 2 (Homo sapiens, UniProt P24941); assay: Inhibition of Cyclin-dependent kinase 2
[16] = target: Mitogen-activated protein kinase 8 (Homo sapiens, UniProt P45983); assay: Inhibition of c-Jun N-terminal kinase 1
Chain of Mitogen-activated protein kinase 8 (P45983 whole entry): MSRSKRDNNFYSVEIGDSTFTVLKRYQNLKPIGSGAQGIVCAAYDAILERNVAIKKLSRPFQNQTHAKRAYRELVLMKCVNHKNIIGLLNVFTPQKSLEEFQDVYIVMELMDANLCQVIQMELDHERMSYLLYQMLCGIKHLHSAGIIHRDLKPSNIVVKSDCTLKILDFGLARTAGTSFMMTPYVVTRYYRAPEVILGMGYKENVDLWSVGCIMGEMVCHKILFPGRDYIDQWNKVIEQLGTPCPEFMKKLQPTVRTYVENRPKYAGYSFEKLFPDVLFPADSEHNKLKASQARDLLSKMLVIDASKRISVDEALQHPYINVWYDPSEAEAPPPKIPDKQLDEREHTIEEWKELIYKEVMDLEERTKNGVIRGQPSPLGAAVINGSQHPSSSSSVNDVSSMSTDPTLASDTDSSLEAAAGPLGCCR

[17] = T 1/2 at a dose of 10 mg/Kg administered perorally in female hanover-wistar rat; type: ADME, organism-based; settings: in vivo, po; method in brief: as §3
[18] = target: Interleukin-1 receptor-associated kinase 1 (Homo sapiens, UniProt P51617); assay: Inhibition of interleukin-1 receptor-associated kinase 1
Chain of Interleukin-1 receptor-associated kinase 1 (P51617 whole entry): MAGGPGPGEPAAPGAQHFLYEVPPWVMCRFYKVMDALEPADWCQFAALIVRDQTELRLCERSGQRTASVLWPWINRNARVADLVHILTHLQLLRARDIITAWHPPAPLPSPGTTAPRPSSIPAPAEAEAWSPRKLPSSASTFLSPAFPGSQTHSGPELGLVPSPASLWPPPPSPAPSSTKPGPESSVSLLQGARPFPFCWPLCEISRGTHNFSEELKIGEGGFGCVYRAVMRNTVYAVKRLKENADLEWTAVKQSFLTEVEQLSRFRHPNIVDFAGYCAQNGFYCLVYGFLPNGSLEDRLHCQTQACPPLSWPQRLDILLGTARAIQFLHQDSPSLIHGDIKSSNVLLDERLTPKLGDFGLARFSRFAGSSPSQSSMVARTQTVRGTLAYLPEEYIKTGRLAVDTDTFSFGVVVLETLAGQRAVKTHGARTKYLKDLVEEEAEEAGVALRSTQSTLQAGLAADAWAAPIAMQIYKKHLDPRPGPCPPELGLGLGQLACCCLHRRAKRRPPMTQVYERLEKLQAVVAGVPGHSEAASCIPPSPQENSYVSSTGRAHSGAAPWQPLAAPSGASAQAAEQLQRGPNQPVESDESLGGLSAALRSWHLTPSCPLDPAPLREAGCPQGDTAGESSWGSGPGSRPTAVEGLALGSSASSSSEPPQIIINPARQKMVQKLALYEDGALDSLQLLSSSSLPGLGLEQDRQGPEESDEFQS

Homo sapiens = species on record: Homo sapiens; assay: Caco-2 permeability was determined; activity value is 5.8*10e-5; type: ADME
[19] = target: Cyclin-dependent kinase 1 (Homo sapiens, UniProt P06493); assay: Inhibition of Cyclin-dependent kinase 1
Chain of Cyclin-dependent kinase 1 (P06493 whole entry): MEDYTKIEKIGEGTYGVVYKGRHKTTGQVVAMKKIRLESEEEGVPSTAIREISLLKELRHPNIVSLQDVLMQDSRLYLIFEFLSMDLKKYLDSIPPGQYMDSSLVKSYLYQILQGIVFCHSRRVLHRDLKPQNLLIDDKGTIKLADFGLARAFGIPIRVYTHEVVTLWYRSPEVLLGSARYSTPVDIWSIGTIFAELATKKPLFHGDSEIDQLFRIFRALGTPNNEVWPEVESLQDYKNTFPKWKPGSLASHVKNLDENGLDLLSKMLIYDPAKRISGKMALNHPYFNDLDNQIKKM

[20] = T max at a dose of 10 mg/Kg administered intravenously in female hanover-wistar rat; type: ADME, organism-based; settings: in vivo, iv; method in brief: as §2
MAP kinase p38 [21] = target: T2, MAP kinase p38; assay: In vitro inhibition of LPS induced p38-related TNFalpha release by THP-1 cells; type: functional, cell-based
Method in brief: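 THP-1 cells at 2.5×10⁶ cells/mL in RPMI with 15% FBS and 0.02 mM 2-mercaptoethanol were preincubated 30 min at 37 °C with compound in DMSO-containing medium (DMSO stated as 5% final). LPS was then added at 0.5 μg/mL final for a further 2 h. Supernatant TNFα was read by trapping ELISA with two anti-TNFα antibodies.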

Protein kinase C (PKC) = assay: Inhibition of Protein kinase C; type: protein assay
[22] = C max at a dose of 10 mg/Kg administered intravenously in female hanover-wistar rat; type: ADME, organism-based; set-up: dose 10 mg/Kg, route intravenous; settings: in vivo, iv; method in brief: as §2
[23] = target: Tyrosine-protein kinase Fyn (Homo sapiens, UniProt P06241); assay: Inhibition of p55 Fyn kinase
Chain of Tyrosine-protein kinase Fyn (P06241 whole entry): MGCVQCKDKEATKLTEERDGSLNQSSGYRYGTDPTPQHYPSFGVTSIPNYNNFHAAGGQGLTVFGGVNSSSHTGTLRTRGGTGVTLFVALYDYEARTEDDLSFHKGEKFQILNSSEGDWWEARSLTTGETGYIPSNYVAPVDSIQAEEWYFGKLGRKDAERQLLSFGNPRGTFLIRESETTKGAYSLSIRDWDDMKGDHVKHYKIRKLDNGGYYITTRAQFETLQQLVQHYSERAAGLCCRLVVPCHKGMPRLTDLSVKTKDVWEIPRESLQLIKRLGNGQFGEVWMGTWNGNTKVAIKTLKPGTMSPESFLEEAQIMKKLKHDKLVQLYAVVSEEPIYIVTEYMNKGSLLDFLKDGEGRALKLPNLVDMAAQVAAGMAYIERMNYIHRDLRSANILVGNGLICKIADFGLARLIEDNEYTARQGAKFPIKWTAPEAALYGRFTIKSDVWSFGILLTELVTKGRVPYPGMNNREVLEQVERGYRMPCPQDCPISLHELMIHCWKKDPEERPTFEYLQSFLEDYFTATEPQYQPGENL

Rattus norvegicus = species on record: Rattus norvegicus; assay: Effective dose against LPS stimulated TNF alpha production in rats; type: functional; method in brief: as §1
[24] = target: T1, Mitogen-activated protein kinase 14; assay: Inhibition of Mitogen-activated protein kinase p38 alpha
Method in brief: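 Human recombinant active p38α (5 nM) in MOPS pH 7.4 buffer (40 mM MgCl₂, 1 mM DTT, β-glycerophosphate, EGTA, orthovanadate) was preincubated 10 min at room temperature with compound (0–10 μM, DMSO). Reaction was started with γ-[³³P]ATP (50 μM) and MBP (35 μM), run 30 min at 30 °C, then captured on phosphocellulose, acid-washed and counted. IC50 was fitted as fractional activity = 1/([I]/IC50 + 1).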

[25] = C max at a dose of 10 mg/Kg administered perorally in female hanover-wistar rat; type: ADME, organism-based; set-up: dose 10 mg/Kg, route oral; settings: in vivo, po; method in brief: as §3
[26] = target: T4, Interleukin-1 receptor-associated kinase 4 (Homo sapiens, UniProt Q9NWZ3); assay: Inhibition of Interleukin-1 receptor-associated kinase-4
T4 sequence (Q9NWZ3 whole entry): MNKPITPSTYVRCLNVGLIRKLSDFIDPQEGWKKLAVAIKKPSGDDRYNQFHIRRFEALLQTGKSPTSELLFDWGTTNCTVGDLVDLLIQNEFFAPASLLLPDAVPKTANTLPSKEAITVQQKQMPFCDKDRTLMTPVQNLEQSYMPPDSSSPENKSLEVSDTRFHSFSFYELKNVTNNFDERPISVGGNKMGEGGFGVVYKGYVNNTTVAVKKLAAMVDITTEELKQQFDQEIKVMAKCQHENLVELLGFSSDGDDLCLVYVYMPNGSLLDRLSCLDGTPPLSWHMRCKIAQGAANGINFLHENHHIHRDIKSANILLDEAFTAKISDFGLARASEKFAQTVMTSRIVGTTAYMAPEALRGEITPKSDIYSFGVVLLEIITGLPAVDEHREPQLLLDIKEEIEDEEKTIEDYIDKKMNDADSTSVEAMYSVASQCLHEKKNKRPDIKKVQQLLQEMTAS

[27] = target: cAMP-dependent protein kinase (PKA) (Homo sapiens, UniProt P22694+P17612+P22612); assay: Inhibition of Protein kinase A (PKA); type: protein assay
[28] = target: Cyclin-dependent kinase 3 (Homo sapiens, UniProt Q00526); assay: Inhibition of Cyclin-dependent kinase 3
Chain of Cyclin-dependent kinase 3 (Q00526 whole entry): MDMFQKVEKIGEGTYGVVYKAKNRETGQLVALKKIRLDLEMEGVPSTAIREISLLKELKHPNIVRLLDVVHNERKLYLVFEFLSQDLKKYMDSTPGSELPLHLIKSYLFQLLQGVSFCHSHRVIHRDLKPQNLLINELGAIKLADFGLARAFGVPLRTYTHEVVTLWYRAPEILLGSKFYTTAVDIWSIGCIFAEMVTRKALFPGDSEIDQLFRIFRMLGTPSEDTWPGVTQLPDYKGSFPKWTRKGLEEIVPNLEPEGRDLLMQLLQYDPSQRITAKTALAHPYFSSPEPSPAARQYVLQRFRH

[29] = Partition coefficient (logP); type: physicochemical; settings: octanol/water

T1 sequence (Q16539 whole entry): as the sequence (P70618 whole entry) above, with V17I, H48L, A263T, E321D, F332L counted along it

pIC50 [1]: 7.62 | inhibition [2]: 41%
Structure (SMILES): CCn1c(-c2ccncc2)c(-c2ccc(F)cc2)c2ncccc21

pIC50 [1]: 5.48
Structure (SMILES): Nc1ncnc2c1cc(-c1ccncc1)n2-c1ccc(F)cc1

pIC50 [1]: 5.51
Structure (SMILES): Fc1ccc(-c2c(-c3ccncc3)[nH]c3ccncc23)cc1

pIC50 [1]: 4.63 | inhibition [2]: 50%
Structure (SMILES): O=C(O)Cn1c(-c2ccncc2)c(-c2ccc(F)cc2)c2ncccc21

The remaining lines, values behind:

Structure (SMILES): Fc1ccc(-c2c(-c3ccncc3)n(CCN3CCCC3)c3cccnc23)cc1
pIC50 [1]: 6.66 | inhibition [2]: 86%

Structure (SMILES): Fc1ccc(-c2c(-c3ccncc3)n(CCN3CCCCC3)c3cccnc23)cc1
pIC50 [1]: 5.71 | inhibition [2]: 75%

Structure (SMILES): Fc1ccc(-c2c(-c3ccncc3)[nH]c3cncnc23)cc1
pIC50 [1]: 6.05 | inhibition [2]: 26%

Structure (SMILES): Fc1ccc(-c2c(-c3ccncc3)n(CCN3CCOCC3)c3cccnc23)cc1
pIC50 [1]: 6.73 | inhibition [2]: 79%

Structure (SMILES): OCCCCNc1cc(-c2[nH]c3cccnc3c2-c2ccc(F)cc2)ccn1
pIC50 [1]: 8.30 | inhibition [2]: 69%

Structure (SMILES): C[C@H](O)CNc1cc(-c2[nH]c3cccnc3c2-c2ccc(F)cc2)ccn1
IC50 (MAP kinase p38 [3]): 0.21 µM | half-life [4]: 1.1 h | AUC [5]: 20 µM·h | pIC50 [6]: < 4.60 | bioavailability [7]: 85.6% | pIC50 [8]: < 5.00 | Tmax [9]: 1 h | IC50 [10]: > 10 µM | pIC50 [11]: < 4.52 | pIC50 [12]: < 4.52 | clearance [13]: 20 mL/min/kg | AUC [14]: 23.4 µM·h | pIC50 [15]: < 4.60 | pIC50 [16]: < 5.00 | half-life [17]: 1.5 h | pIC50 [18]: < 4.52 | Cell permeation (Homo sapiens): Permeable | pIC50 [19]: < 4.60 | Tmax [20]: < 1 h | pIC50 [1]: 9.00 | IC50 (MAP kinase p38 [21]): 0.0017 µM | IC50 (Protein kinase C (PKC)): > 10 µM | Cmax [22]: 10.3 µM | pIC50 [23]: < 5.00 | ED50 (Rattus norvegicus): 2 mg/kg | pIC50 [24]: 8.89 | Cmax [25]: 6.9 µM | pIC50 [26]: < 4.52 | IC50 [27]: > 10 µM | pIC50 [28]: < 4.60 | inhibition [2]: 88% | logP [29]: 3.5
